Data: ChEMBL document CHEMBL4406830, “Galloyl esters of trans-stilbenes are inhibitors of FASN with anticancer activity on non-small cell lung cancer cells” (Eur J Med Chem, 2019)
Blank lines part the entries; values can stand above or below the compound they belong to. Active and inactive are the calls of the source. The rule behind the calls is not given here.

Tests used:
[1] = system: NCI-H1703; experiment: Antiproliferative activity against human NCI-H1703 cells expressing FASN assessed as growth inhibition at 25 uM after 72 hrs by MTS assay relative to control; assay type: functional; conditions: NCI-H1703, 72 h
Method in brief: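 H1703 cells were treated with a single 25 µM concentration for 72 h. Viability was measured by MTS at 490 nm, with 0.1% DMSO and media-only correction, relative to untreated control. Mean ± SD of n = 3 independent determinations, unpaired t test against control.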

[2] = system: NCI-H1703; experiment: Antiproliferative activity against human NCI-H1703 cells expressing FASN assessed as reduction in cell viability after 72 hrs by MTS assay; assay type: functional, cell-based; conditions: NCI-H1703, 72 h
Method in brief: (§1)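 ATCC-sourced cells. H1299, H1650, H1703 and PC-9 were grown in RPMI 1640 with 10% FBS. A549 was grown in high-glucose DMEM with 10% FBS and 1 mM pyruvate. SAEC was grown in BEGM. Cells were seeded at 3 × 10^3 per well (H1650 3.5 × 10^3) and left to attach overnight. Serial dilutions from DMSO stocks were added, 0.1% DMSO final, for 72 h at 37 °C, 5% CO2. Medium was replaced, MTS added, and A490 read after 2 h. IC50 was taken from % viability versus log concentration, 3 experiments.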

[3] = system: NCI-H1650; experiment: Antiproliferative activity against human NCI-H1650 cells expressing FASN assessed as reduction in cell viability after 72 hrs by MTS assay; assay type: functional, cell-based; conditions: NCI-H1650, 72 h; method in brief: as §1
[4] = system: NCI-H1299; experiment: Antiproliferative activity against human NCI-H1299 cells expressing FASN assessed as reduction in cell viability after 72 hrs by MTS assay; assay type: functional, cell-based; conditions: NCI-H1299, 72 h; method in brief: as §1
[5] = target: Fatty acid synthase (Homo sapiens) (UniProt P49327); experiment: Inhibition of FASN in human NCI-H1703 cells expressing FASN assessed as disruption of AKT/FASN positive feedback loop by measuring decrease in FASN expression at 5 uM after 48 hrs by Western immunoblot based densitometric assay relative to control; assay type: cell-based
Method in brief: (§2)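 PC-9 or H1703 cells were seeded at 8 × 10^5 per 100 mm dish and treated for 48 h at 1 or 5 µM (or 5, 50 and 100 µM). RIPA lysates were BCA-quantified and run on 8% SDS-PAGE, then transferred to PVDF. Blots were probed for FASN, AKT, phospho-AKT S473 and GAPDH and detected by ECL. Bands were quantified by densitometry and normalised to vehicle control.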

[6] = target: Fatty acid synthase (Homo sapiens) (UniProt P49327); experiment: Inhibition of FASN in human PC9 cells harboring FASN expression and EGFR delE746-A750 mutant assessed as disruption of AKT/FASN positive feedback loop by measuring reduction in phosphorylated AKT expression at 100 uM after 48 hrs by Western immunoblot based densitometric assay relative to control; assay type: cell-based; method in brief: as §2
[7] = target: Fatty acid synthase (Homo sapiens) (UniProt P49327); experiment: Inhibition of FASN in human PC9 cells harboring FASN expression and EGFR delE746-A750 mutant assessed as disruption of AKT/FASN positive feedback loop by measuring reduction in AKT expression at 5 uM after 48 hrs by Western immunoblot based densitometric assay relative to control; assay type: cell-based; method in brief: as §2
[8] = target: Fatty acid synthase (Homo sapiens) (UniProt P49327); experiment: Inhibition of FASN in human PC9 cells harboring FASN expression and EGFR delE746-A750 mutant assessed as disruption of AKT/FASN positive feedback loop by measuring decrease in FASN expression at 100 uM after 48 hrs by Western immunoblot based densitometric assay relative to control; assay type: cell-based; method in brief: as §2
[9] = target: Fatty acid synthase (Homo sapiens) (UniProt P49327); experiment: Inhibition of FASN in human NCI-H1703 cells expressing FASN assessed as disruption of AKT/FASN positive feedback loop by measuring decrease in phosphorylated AKT expression at 5 uM after 48 hrs by Western immunoblot based densitometric assay relative to control; assay type: cell-based; method in brief: as §2
[10] = target: Fatty acid synthase (Homo sapiens) (UniProt P49327); experiment: Inhibition of FASN in human NCI-H1703 cells expressing FASN assessed as disruption of AKT/FASN positive feedback loop by measuring decrease in FASN expression at 50 uM after 48 hrs by Western immunoblot based densitometric assay relative to control; assay type: cell-based; method in brief: as §2
[11] = target: Fatty acid synthase (Homo sapiens) (UniProt P49327); experiment: Inhibition of FASN in human NCI-H1703 cells expressing FASN assessed as disruption of AKT/FASN positive feedback loop by measuring decrease in AKT expression at 50 uM after 48 hrs by Western immunoblot based densitometric assay relative to control; assay type: cell-based; method in brief: as §2
[12] = target: Fatty acid synthase (Homo sapiens) (UniProt P49327); experiment: Inhibition of FASN in human NCI-H1703 cells expressing FASN assessed as disruption of AKT/FASN positive feedback loop by measuring decrease in phosphorylated AKT expression at 100 uM after 48 hrs by Western immunoblot based densitometric assay relative to control; assay type: cell-based; method in brief: as §2
[13] = target: Fatty acid synthase (Homo sapiens) (UniProt P49327); experiment: Inhibition of FASN in human NCI-H1703 cells expressing FASN assessed as disruption of AKT/FASN positive feedback loop by measuring decrease in AKT expression at 100 uM after 48 hrs by Western immunoblot based densitometric assay relative to control; assay type: cell-based; method in brief: as §2
[14] = system: PC-9; experiment: Induction of apoptosis in human PC9 cells harboring FASN expression and EGFR delE746-A750 mutant assessed as cell death at 5 to 100 uM after 72 hrs by Annexin-V FITC/PI staining-based flow cytometry; assay type: functional
[15] = target: Fatty acid synthase (Homo sapiens) (UniProt P49327); experiment: Inhibition of FASN in human PC9 cells harboring FASN expression and EGFR delE746-A750 mutant assessed as disruption of AKT/FASN positive feedback loop by measuring reduction in AKT expression at 50 uM after 48 hrs by Western immunoblot based densitometric assay relative to control; assay type: cell-based; method in brief: as §2
[16] = target: Fatty acid synthase (Homo sapiens) (UniProt P49327); experiment: Inhibition of full length human FASN transfected in HeLa cell lysates at 10 uM using acetyl Co-A/malonyl Co-A as substrate preincubated with enzyme for 2 hrs followed by substrate addition measured after 10 mins in presence of NADPH by microplate reader analysis; assay type: subcellular; conditions: Lysate
Method in brief: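 Human FASN was made by in vitro translation from a FASN plasmid. Lysate was diluted 3:7 in 100 mM potassium phosphate, pH 6.5, 1 mM EDTA. It was preincubated with compound (10 µM final) for 2 h at 37 °C. Buffer containing acetyl-CoA (55 µM) and NADPH (330 µM) was added, then the reaction was started with malonyl-CoA (500 µM stock). A340 was read at 0 and 10 min; triplicates.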

[17] = target: Fatty acid synthase (Homo sapiens) (UniProt P49327); experiment: Inhibition of FASN in human PC9 cells harboring FASN expression and EGFR delE746-A750 mutant assessed as disruption of AKT/FASN positive feedback loop by measuring reduction in AKT expression at 100 uM after 48 hrs by Western immunoblot based densitometric assay relative to control; assay type: cell-based; method in brief: as §2
[18] = target: Fatty acid synthase (Homo sapiens) (UniProt P49327); experiment: Inhibition of FASN in human PC9 cells harboring FASN expression and EGFR delE746-A750 mutant assessed as disruption of AKT/FASN positive feedback loop by measuring decrease in FASN expression at 50 uM after 48 hrs by Western immunoblot based densitometric assay relative to control; assay type: cell-based; method in brief: as §2
[19] = target: Fatty acid synthase (Homo sapiens) (UniProt P49327); experiment: Inhibition of FASN in human NCI-H1703 cells expressing FASN assessed as disruption of AKT/FASN positive feedback loop by measuring decrease in phosphorylated AKT expression at 50 uM after 48 hrs by Western immunoblot based densitometric assay relative to control; assay type: cell-based; method in brief: as §2
[20] = target: Fatty acid synthase (Homo sapiens) (UniProt P49327); experiment: Inhibition of FASN in human PC9 cells harboring FASN expression and EGFR delE746-A750 mutant assessed as disruption of AKT/FASN positive feedback loop by measuring decrease in FASN expression at 5 uM after 48 hrs by Western immunoblot based densitometric assay relative to control; assay type: cell-based; method in brief: as §2
[21] = target: Fatty acid synthase (Homo sapiens) (UniProt P49327); experiment: Inhibition of FASN in human NCI-H1703 cells expressing FASN assessed as disruption of AKT/FASN positive feedback loop by measuring decrease in AKT expression at 5 uM after 48 hrs by Western immunoblot based densitometric assay relative to control; assay type: cell-based; method in brief: as §2
[22] = system: NCI-H1703; experiment: Induction of apoptosis in human NCI-H1703 cells expressing FASN assessed as cell death at 5 to 100 uM after 72 hrs by Annexin-V FITC staining/PI-based flow cytometry; assay type: functional
[23] = target: Fatty acid synthase (Homo sapiens) (UniProt P49327); experiment: Inhibition of FASN in human PC9 cells harboring FASN expression and EGFR delE746-A750 mutant assessed as disruption of AKT/FASN positive feedback loop by measuring reduction in phosphorylated AKT expression at 5 uM after 48 hrs by Western immunoblot based densitometric assay relative to control; assay type: cell-based; method in brief: as §2
[24] = target: Fatty acid synthase (Homo sapiens) (UniProt P49327); experiment: Inhibition of FASN in human PC9 cells harboring FASN expression and EGFR delE746-A750 mutant assessed as disruption of AKT/FASN positive feedback loop by measuring reduction in phosphorylated AKT expression at 50 uM after 48 hrs by Western immunoblot based densitometric assay relative to control; assay type: cell-based; method in brief: as §2
[25] = target: Fatty acid synthase (Homo sapiens) (UniProt P49327); experiment: Inhibition of FASN in human NCI-H1703 cells expressing FASN assessed as disruption of AKT/FASN positive feedback loop by measuring decrease in FASN expression at 100 uM after 48 hrs by Western immunoblot based densitometric assay relative to control; assay type: cell-based; method in brief: as §2

Sequence of Fatty acid synthase (Homo sapiens) (P49327 whole entry, looked up): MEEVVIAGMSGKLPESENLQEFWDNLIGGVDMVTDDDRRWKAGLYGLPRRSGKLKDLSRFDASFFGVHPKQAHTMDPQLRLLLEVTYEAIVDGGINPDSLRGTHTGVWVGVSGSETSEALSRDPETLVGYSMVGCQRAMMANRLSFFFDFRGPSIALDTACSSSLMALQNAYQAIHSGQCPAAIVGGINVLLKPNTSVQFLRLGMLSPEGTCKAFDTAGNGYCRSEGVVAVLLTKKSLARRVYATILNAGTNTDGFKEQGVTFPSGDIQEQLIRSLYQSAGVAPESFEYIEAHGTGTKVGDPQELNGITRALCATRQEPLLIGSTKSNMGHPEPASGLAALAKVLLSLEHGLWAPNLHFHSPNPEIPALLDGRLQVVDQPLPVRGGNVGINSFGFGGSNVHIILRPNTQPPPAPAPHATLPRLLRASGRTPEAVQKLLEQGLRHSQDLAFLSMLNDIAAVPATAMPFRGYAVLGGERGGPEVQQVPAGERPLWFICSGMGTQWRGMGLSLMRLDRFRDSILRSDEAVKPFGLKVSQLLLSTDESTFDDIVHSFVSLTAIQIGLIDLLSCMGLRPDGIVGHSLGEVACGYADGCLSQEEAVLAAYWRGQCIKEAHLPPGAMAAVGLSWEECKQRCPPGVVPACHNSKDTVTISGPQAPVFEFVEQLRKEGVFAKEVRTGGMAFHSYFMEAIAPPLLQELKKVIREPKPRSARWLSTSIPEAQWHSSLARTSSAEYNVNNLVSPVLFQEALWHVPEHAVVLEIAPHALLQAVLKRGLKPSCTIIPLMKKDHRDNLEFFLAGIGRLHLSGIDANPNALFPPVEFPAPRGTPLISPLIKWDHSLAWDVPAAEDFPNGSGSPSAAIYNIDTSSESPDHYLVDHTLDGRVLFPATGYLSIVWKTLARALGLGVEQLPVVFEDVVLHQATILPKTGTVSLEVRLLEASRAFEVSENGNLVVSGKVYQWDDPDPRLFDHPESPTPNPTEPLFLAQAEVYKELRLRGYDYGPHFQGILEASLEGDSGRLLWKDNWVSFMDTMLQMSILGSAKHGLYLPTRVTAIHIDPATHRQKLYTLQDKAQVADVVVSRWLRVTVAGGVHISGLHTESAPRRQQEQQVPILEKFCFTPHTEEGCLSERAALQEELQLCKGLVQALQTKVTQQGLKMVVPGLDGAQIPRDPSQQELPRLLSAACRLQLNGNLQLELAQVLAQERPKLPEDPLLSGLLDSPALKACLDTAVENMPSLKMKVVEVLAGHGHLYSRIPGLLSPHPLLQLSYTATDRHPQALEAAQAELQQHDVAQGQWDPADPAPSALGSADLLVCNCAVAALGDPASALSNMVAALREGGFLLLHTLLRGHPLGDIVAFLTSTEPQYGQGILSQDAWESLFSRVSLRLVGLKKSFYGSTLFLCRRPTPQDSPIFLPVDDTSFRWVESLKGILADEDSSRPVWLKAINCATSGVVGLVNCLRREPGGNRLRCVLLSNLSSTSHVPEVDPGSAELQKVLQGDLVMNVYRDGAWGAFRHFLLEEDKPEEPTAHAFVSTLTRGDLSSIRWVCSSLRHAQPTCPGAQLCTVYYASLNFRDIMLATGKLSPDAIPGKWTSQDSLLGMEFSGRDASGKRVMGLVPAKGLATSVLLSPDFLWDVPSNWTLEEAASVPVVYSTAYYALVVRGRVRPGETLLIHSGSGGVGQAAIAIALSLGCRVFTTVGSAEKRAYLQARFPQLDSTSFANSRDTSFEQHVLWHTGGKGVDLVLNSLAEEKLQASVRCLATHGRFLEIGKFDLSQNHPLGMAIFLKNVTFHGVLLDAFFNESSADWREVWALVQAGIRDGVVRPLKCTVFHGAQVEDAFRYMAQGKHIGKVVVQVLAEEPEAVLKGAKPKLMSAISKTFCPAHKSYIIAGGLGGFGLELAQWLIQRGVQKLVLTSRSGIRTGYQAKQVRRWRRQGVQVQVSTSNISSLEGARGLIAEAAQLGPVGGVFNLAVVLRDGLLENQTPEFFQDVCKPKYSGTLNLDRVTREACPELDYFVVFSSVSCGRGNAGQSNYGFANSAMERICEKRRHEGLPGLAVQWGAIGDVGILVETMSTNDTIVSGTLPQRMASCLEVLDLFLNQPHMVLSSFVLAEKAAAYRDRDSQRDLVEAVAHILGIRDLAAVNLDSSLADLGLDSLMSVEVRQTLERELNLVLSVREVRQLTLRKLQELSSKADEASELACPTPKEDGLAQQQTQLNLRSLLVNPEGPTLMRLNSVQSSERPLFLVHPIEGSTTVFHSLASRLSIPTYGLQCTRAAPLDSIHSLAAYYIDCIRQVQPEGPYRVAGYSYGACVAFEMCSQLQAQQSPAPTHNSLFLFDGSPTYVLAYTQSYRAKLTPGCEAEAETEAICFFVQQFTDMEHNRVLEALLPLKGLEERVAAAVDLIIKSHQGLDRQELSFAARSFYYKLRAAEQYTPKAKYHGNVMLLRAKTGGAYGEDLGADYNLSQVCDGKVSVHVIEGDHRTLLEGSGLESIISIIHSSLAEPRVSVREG

IC50 [2]: 8.9 µM | IC50 [3]: 14.1 µM | IC50 [4]: 11 µM
SMILES: O=C(Oc1ccc(/C=C/c2cccc(OC(=O)c3ccc(O)c(O)c3)c2)cc1)c1ccc(O)c(O)c1
inhibition at 25 µM [1]: > 50%

IC50 [2]: 39.3 µM | IC50 [3]: 122 µM | IC50 [4]: 25.9 µM
SMILES: O=C(Oc1ccccc1Cc1ccccc1OC(=O)c1cc(O)c(O)c(O)c1)c1cc(O)c(O)c(O)c1
inhibition at 25 µM [1]: > 50%

SMILES: O=C(Oc1ccc(-c2cccc3ccccc23)cc1)c1cc(O)c(O)c(O)c1
inhibition at 25 µM [1]: < 50%

SMILES: COc1cc(C(=O)Oc2ccc(Cc3ccc(OC(=O)c4cc(OC)c(OC)c(OC)c4)cc3)cc2)cc(OC)c1OC
inhibition at 25 µM [1]: < 50%

Ratio [5]: 1.05 | Ratio [6]: 0.88 | Ratio [7]: 0.99 | Ratio [8]: 1.04 | Ratio [9]: 0.97 | Ratio [10]: 1.12 | Ratio [11]: 0.99 | Ratio [12]: 0.73 | Ratio [13]: 1 | Ratio [15]: 1.01 | inhibition [16]: inactive | Ratio [17]: 0.98 | Ratio [18]: 1.01 | Ratio [19]: 0.82 | Ratio [20]: 0.99 | Ratio [21]: 1.09 | Ratio [23]: 1.02 | Ratio [24]: 0.95 | Ratio [25]: 1.05
SMILES: COc1cc(C(=O)Oc2ccc(/C=C/c3cccc(OC(=O)c4cc(OC)c(OC)c(OC)c4)c3)cc2)cc(OC)c1OC
inhibition at 25 µM [1]: < 50% | Activity [14]: inactive | Activity [22]: inactive

IC50 [2]: 6.2 µM | IC50 [3]: 49.7 µM | IC50 [4]: 8.6 µM
SMILES: O=C(Oc1ccc(Cc2ccc(OC(=O)c3cc(O)c(O)c(O)c3)cc2)cc1)c1cc(O)c(O)c(O)c1
inhibition at 25 µM [1]: > 50%
